Experimental data as given in ChEMBL document CHEMBL1129606, “Synthesis and bioevaluation of delta 7-5-desaturase inhibitors, an enzyme late in the biosynthesis of the fungal sterol ergosterol” (J Med Chem, 1996).

Target: Delta(7)-sterol 5(6)-desaturase
Assay: Inhibition of 5-Desaturase involved in ergosterol biosynthesis
Parameters: species or system Saccharomyces cerevisiae
Summary of the method: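 Microsomal Δ7-sterol 5-desaturase from aerobically grown S. cerevisiae (37 °C, YPD). Cells bead-disrupted in 0.1 M Tris-HCl pH 7.4, 94500g pellet, desalted on Sephadex G-50. Incubated with Tween 20, FeCl3, NADPH and [5α,6α-3H]-7,22(E)-ergostadien-3β-ol with varied inhibitor, all else held constant. Alkali quench, EtOAc extraction, aqueous 3H2O scintillation-counted. IC50 from inverse velocity vs inhibitor concentration; mean of ≥2 experiments.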

Structure (SMILES) | IC50 [µM]
C[C@]12CC[C@H](O)C[C@]1(C=O)CC=C1CCC12 (some centres not stated) | 116
C[C@]12CC[C@H](O)C[C@]1(CO)CC=C1CCC12 (some centres not stated) | 112
C[C@]12CC[C@H](O)C[C@]1(O)CC=C1CCC12 (some centres not stated) | 148
C[C@]12CC[C@H](O)C[C@]1(O)[C@@H](O)C=C1CCC12 (some centres not stated) | 149
C[C@]12CC[C@H](O)C[C@]1(C#N)CC=C1CCC12 (some centres not stated) | 131
C[C@]12CC[C@H](O)C[C@]1(/C=N/O)CC=C1CCC12 (some centres not stated) | 136
C[C@]12CC[C@H](O)[C@H]3O[C@]31CC=C1CCC12 (some centres not stated) | 66
C[C@]12CC[C@H](O)C[C@]1(O)[C@H](O)C=C1CCC12 (some centres not stated) | 96
C[C@]12CC[C@H](O)C[C@]1(C(N)=O)CC=C1CCC12 (some centres not stated) | 114
C[C@]12CC[C@H](O)C[C@@H]1[C@@H](O)C=C1CCC12 (some centres not stated) | 47
C[C@]12CC[C@H](O)C[C@]1(S)CC=C1CCC12 (some centres not stated) | 80
C[C@]12CC[C@H](O)C[C@]1(C(=O)O)CC=C1CCC12 (some centres not stated) | 111
